For test [1], the target named is T1, Integrin alpha-IIb/beta-3 (Homo sapiens, UniProt P05106+P08514). The experiment in a line: Inhibition of [125I]fibrinogen binding to human Fibrinogen Receptor. It counts as protein-complex assay.
Target sequence in this assay (P05106 27-788 limits assumed): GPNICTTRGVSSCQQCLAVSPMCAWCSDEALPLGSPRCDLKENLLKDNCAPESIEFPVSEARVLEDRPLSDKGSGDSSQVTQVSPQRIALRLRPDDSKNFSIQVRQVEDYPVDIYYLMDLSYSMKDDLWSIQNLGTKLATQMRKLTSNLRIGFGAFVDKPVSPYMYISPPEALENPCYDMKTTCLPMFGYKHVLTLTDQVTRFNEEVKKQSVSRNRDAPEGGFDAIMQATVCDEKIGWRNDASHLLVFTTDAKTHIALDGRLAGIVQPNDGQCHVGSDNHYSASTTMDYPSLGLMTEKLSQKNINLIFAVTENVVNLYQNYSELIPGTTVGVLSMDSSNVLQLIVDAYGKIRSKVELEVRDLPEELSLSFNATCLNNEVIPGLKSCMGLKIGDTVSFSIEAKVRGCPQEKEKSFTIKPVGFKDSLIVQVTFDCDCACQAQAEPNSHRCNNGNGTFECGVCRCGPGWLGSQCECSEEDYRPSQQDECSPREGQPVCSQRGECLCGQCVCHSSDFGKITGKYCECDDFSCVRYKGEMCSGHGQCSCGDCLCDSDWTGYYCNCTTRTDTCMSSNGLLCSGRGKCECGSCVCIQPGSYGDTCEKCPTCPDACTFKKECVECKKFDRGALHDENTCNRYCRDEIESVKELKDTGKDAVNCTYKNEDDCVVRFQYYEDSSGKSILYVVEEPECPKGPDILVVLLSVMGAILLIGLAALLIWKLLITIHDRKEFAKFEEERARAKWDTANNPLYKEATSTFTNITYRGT
Target sequence in this assay (P08514 32-887 limits assumed): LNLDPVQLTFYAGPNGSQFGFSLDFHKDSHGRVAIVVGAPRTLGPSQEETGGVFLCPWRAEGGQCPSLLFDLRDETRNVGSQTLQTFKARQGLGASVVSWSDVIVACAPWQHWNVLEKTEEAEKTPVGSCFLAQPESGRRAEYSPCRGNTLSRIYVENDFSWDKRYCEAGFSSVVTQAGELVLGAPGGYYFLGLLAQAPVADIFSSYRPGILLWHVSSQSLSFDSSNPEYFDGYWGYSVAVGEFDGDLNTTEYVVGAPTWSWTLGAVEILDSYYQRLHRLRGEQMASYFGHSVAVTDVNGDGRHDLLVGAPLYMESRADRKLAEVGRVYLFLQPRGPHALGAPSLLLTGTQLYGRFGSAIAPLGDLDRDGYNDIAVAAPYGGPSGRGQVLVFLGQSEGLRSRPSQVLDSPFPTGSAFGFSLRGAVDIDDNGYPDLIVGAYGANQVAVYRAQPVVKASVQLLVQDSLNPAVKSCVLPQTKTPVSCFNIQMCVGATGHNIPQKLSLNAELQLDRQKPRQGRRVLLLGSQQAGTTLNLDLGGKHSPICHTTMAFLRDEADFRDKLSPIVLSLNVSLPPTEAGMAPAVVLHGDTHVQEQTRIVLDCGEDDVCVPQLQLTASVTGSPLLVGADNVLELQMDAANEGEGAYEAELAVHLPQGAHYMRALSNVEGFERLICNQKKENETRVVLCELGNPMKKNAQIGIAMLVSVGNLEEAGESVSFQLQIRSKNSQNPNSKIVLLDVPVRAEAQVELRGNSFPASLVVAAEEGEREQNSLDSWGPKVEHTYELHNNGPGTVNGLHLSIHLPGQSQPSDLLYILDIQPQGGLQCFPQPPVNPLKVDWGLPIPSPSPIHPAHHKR
Target sequence in this assay (P08514 891-1039 limits assumed): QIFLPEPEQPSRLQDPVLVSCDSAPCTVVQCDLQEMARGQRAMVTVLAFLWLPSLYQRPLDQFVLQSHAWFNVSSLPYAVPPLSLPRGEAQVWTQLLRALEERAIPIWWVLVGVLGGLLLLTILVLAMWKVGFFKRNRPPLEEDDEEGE
Test [2] can be described thus: In vitro inhibition of thrombin-induced platelet aggregation. It counts as functional. Conditions: Homo sapiens.
The target of test [3] is T1, Integrin alpha-IIb/beta-3. The test can be described thus: Inhibition of thrombin-induced platelet aggregation at 50 uM. It counts as functional.
The target in test [4] is T1, Integrin alpha-IIb/beta-3. The experiment in a line: Inhibition of [125I]fibrinogen binding to human Fibrinogen Receptor at 50 uM. It counts as protein-complex assay. In short, it runs like this: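 Human PRP with aspirin (50 μM, 37 °C, 20 min), pH 6.5, PGE1 0.9 μM; platelets gel-filtered, 1×10^8 per tube, thrombin-activated 2 min at room temperature, then hirudin. Compound plus [125I]fibrinogen (0.1 μM final) 10 min room temperature; platelets spun through silicone oil and pellet counted. Nonspecific binding with 4 mg/mL unlabeled fibrinogen; triplicates; % inhibition of specific binding vs fibrinogen alone.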

SMILES strings stand for the structures. A value given as a limit tells only on which side of the number the result lay.

27 compounds from ChEMBL document CHEMBL1128342, “Novel thiazole-based heterocycles as selective inhibitors of fibrinogen-mediated platelet aggregation” (J Med Chem, 1995) can be followed below.

As a reminder, the IC50 is the point on the concentration scale where inhibition reaches its midpoint. Read a high IC50 as weaker potency in that assay. Take `CC(C)NCCCNC(=O)c1cnn(-c2nc(-c3cccc(C(F)(F)F)c3)cs2)c1C(F)(F)F`: the half-inhibitory concentration (IC50) in test [1] is 11.2 µM; in test [2] it was 6.7 µM.

As to `N=C(N)NCCCNC(=O)c1cnn(-c2nc(-c3cccc(C(F)(F)F)c3)cs2)c1C(F)(F)F`, the results for the IC50 in test [1] and in test [2] were 17.5 µM and 11.8 µM, respectively.

In the case of `CCN(CC)CCCNC(=O)c1cnn(-c2nc(-c3ccc(C)cc3)cs2)c1C(F)(F)F`, the IC50 in test [1] came to 70 µM; in test [2], 8.2 µM. The term inhibition denotes the drop in the measured response relative to a control, in per cent. Regarding `CCN(CC)CCCNC(=O)c1cnn(-c2nc(-c3cccc(C(F)(F)F)c3)c(C(=O)O)s2)c1C(F)(F)F`, the inhibition in test [3] was 30%. Regarding `CCN(CC)CCCNC(=O)c1cnn(-c2nc(-c3ccc(C(F)(F)F)cc3)cs2)c1C(F)(F)F`, the results for the concentration for half-maximal inhibition (IC50) in test [1] and in test [2] were 40 µM and 9.1 µM, respectively. Taken in the same sequence, the figures for `NCCCNC(=O)c1cnn(-c2nc(-c3cccc(C(F)(F)F)c3)cs2)c1C(F)(F)F` were 12.3 µM and 14 µM. In the same order, the values of `O=C(NCCCNC1CCCCC1)c1cnn(-c2nc(-c3cccc(C(F)(F)F)c3)cs2)c1C(F)(F)F` are 25 µM and 6.1 µM. In the same order, the values of `O=C(NCCCN1CCCCC1)c1cnn(-c2nc(-c3cccc(C(F)(F)F)c3)cs2)c1C(F)(F)F` are 30 µM and 10.9 µM. `N=C(N)NCCC[C@H](N)C(=O)NCC(=O)N[C@@H](CC(=O)O)C(=O)N[C@@H](CO)C(=O)O` had a 50% inhibitory concentration (IC50) in test [2] of 30 µM. As to `COc1ccc(CCNC(=O)C(CC(=O)O)NC(=O)CCCCCCCN=C(N)N)cc1` (centres undefined), the IC50 in test [1] turned out to be 9 µM; in test [2] it was 7.9 µM. As for `CCN(CC)CCCNC(=O)c1cnn(-c2nc(-c3ccc(OC)cc3)cs2)c1C(F)(F)F`, in test [4], the inhibition turned out to be 57%. Further, in test [2], the IC50 came out at 12.5 µM.

Compound `NCCNC(=O)c1cnn(-c2nc(-c3cccc(C(F)(F)F)c3)cs2)c1C(F)(F)F` gave an inhibition in test [4] of 44%.

As for `CCN(CC)CCCCCCCNC(=O)c1cnn(-c2nc(-c3cccc(C(F)(F)F)c3)cs2)c1C(F)(F)F`, the results for the inhibition in test [3] and in test [4] were 35% and 0%, respectively. For the compound `CCCNCCCNC(=O)c1cnn(-c2nc(-c3cccc(C(F)(F)F)c3)cs2)c1C(F)(F)F`, the half-inhibitory concentration (IC50) in test [1] was 10 µM; in test [2], 14.3 µM. On to `NCCCCCNC(=O)c1cnn(-c2nc(-c3cccc(C(F)(F)F)c3)cs2)c1C(F)(F)F`, for which, in test [4], the inhibition came to 61%. The compound further showed an IC50 in test [2] of 11.5 µM.

Regarding `CCN(CC)CCCNC(=O)c1cnn(-c2nc(-c3ccccc3)cs2)c1C(F)(F)F`, the results for the half-inhibitory concentration (IC50) in test [1] and in test [2] were 50 µM and 30 µM, respectively. Consider `CCN(CC)CCCNC(=O)c1cnn(-c2nc(-c3cccc(C(F)(F)F)c3)c(Br)s2)c1C(F)(F)F`, for which the 50% inhibitory concentration (IC50) in test [1] was found to be 1.3 µM; in test [2] it was 2.7 µM. Regarding `CC(=O)Oc1ccccc1C(=O)O` [ASPIRIN], in test [2], the half-inhibitory concentration (IC50) is over 100 µM. Turning to `O=C(NCCCn1ccnc1)c1cnn(-c2nc(-c3cccc(C(F)(F)F)c3)cs2)c1C(F)(F)F`, the results for the inhibition in test [3] and in test [4] were 33% and 0%, respectively. Turning to `NCCCCNC(=O)c1cnn(-c2nc(-c3cccc(C(F)(F)F)c3)cs2)c1C(F)(F)F`, the IC50 in test [1] came to 18.3 µM; in test [2] it was 4.8 µM. In the case of `O=C(NCCCN1CCCC1=O)c1cnn(-c2nc(-c3cccc(C(F)(F)F)c3)cs2)c1C(F)(F)F`, the inhibition in test [3] and in test [4] was 0% each time. Consider `N=C(N)CCCNC(=O)c1cnn(-c2nc(-c3cccc(C(F)(F)F)c3)cs2)c1C(F)(F)F`, for which the values for the IC50 in test [1] and in test [2] were 23 µM and 13 µM, respectively. As for `O=C(NCCCNc1ccccc1)c1cnn(-c2nc(-c3cccc(C(F)(F)F)c3)cs2)c1C(F)(F)F`, the values for the inhibition in test [3] and in test [4] were 18% and 0%, respectively. Regarding `CCN(CC)CCCNC(=O)c1cnn(-c2nc(-c3ccc(Cl)cc3)cs2)c1C(F)(F)F`, the IC50 in test [1] was found to be 45 µM; in test [2], 6.8 µM. In the case of `CCN(CC)CCCNC(=O)c1cnn(-c2nc(-c3cccc(C(F)(F)F)c3)cs2)c1C(F)(F)F`, the 50% inhibitory concentration (IC50) in test [1] came to 4.1 µM. Turning to `CCN(CC)CCCNC(=O)c1cnn(-c2nc(-c3cccc(C)c3)cs2)c1C(F)(F)F`, the half-maximal inhibitory concentration (IC50) in test [1] turned out to be 50 µM; in test [2], 25 µM. Taken in the same sequence, the figures for `CN(C)/C=N/CCCNC(=O)c1cnn(-c2nc(-c3cccc(C(F)(F)F)c3)cs2)c1C(F)(F)F` were 15.6 µM and 13.7 µM.
